One may read the inhibition as the change of the read-out against control, counted positive when it falls.

Assay [1] addresses Dual specificity mitogen-activated protein kinase kinase 2 (Homo sapiens) (UniProt P36507). Put plainly: Inhibition of human recombinant MAP2K2 at 15 nM in presence of ATP by radiometric assay relative to control.
The target in assay [2] is Ephrin type-A receptor 2 (Homo sapiens) (UniProt P29317). Put plainly: Inhibition of human recombinant EphA2 at 40 nM in presence of ATP by radiometric assay relative to control.
Sequence of Ephrin type-A receptor 2 (Homo sapiens) (P29317 whole entry): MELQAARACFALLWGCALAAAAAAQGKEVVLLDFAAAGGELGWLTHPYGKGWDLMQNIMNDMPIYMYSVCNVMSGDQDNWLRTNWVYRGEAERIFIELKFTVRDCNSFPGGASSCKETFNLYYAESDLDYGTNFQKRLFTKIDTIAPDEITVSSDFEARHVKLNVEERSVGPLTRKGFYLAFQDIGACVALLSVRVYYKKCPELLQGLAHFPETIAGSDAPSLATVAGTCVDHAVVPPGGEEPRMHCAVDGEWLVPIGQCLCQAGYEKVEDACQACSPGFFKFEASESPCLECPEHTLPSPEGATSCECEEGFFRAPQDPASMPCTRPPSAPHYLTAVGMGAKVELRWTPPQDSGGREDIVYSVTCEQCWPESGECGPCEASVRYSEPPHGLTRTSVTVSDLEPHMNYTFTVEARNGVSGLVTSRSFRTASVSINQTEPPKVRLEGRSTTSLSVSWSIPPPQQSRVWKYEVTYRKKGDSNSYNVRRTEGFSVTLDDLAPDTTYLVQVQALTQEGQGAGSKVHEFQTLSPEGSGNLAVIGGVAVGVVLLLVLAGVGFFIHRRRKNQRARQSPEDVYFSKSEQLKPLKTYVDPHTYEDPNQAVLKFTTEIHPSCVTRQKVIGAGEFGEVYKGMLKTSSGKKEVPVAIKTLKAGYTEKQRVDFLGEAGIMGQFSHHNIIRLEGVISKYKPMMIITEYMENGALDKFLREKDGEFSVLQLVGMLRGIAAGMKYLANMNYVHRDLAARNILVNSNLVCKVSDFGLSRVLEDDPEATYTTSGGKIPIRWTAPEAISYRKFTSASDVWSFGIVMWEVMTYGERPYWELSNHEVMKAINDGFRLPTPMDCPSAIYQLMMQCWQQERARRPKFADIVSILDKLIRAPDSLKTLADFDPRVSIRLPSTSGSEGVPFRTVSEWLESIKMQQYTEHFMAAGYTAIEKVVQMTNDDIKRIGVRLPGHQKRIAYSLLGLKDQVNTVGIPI
Assay [3] concerns the target T1, Serine/threonine-protein kinase STK11 (Homo sapiens) (UniProt Q15831).
T1 sequence (whole entry): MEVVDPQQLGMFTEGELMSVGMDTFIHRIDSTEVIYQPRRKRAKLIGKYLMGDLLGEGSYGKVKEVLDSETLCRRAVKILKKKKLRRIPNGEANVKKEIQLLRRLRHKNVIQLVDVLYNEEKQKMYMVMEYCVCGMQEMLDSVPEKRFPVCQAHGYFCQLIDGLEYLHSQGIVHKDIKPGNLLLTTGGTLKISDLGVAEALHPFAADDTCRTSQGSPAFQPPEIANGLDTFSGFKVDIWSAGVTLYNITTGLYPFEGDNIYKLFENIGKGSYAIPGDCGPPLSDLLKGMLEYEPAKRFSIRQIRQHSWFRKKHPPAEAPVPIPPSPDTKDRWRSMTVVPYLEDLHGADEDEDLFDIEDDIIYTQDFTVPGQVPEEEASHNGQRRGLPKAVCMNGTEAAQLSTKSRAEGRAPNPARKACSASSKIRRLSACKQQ
The experiment in a line: Inhibition of human recombinant LKB1 at 40 nM in presence of ATP by radiometric assay relative to control.

Assay [4] deals with Serine/threonine-protein kinase MARK2 (Homo sapiens) (UniProt Q7KZI7). Put plainly: Inhibition of human recombinant MARK2 at 40 nM in presence of ATP by radiometric assay relative to control.
Sequence of Serine/threonine-protein kinase MARK2 (Homo sapiens) (Q7KZI7 whole entry): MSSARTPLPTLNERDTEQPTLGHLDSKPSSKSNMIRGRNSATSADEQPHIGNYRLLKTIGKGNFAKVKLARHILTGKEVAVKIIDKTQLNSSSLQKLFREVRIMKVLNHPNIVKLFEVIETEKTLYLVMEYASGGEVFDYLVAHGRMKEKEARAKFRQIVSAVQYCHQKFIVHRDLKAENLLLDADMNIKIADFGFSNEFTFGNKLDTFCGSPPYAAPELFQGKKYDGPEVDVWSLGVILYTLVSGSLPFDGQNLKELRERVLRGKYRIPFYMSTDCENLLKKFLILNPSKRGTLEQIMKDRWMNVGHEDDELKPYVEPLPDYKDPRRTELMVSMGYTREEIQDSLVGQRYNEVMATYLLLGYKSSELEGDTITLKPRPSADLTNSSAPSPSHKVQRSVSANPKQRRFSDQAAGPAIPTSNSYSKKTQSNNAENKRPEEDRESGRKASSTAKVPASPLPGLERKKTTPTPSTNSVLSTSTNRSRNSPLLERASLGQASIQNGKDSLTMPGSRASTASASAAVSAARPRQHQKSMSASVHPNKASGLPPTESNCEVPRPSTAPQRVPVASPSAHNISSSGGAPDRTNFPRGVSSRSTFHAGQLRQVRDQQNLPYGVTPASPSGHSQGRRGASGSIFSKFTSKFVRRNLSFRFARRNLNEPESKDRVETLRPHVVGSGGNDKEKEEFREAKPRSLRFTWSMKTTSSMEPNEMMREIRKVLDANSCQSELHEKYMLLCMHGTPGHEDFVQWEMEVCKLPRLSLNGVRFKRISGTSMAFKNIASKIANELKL
For assay [5], the target named is Calcium/calmodulin-dependent protein kinase type II subunit gamma (Homo sapiens) (UniProt Q13555). Put plainly: Inhibition of human recombinant CaMK2g at 40 nM related to control ULK1.
Sequence of Calcium/calmodulin-dependent protein kinase type II subunit gamma (Homo sapiens) (Q13555 whole entry): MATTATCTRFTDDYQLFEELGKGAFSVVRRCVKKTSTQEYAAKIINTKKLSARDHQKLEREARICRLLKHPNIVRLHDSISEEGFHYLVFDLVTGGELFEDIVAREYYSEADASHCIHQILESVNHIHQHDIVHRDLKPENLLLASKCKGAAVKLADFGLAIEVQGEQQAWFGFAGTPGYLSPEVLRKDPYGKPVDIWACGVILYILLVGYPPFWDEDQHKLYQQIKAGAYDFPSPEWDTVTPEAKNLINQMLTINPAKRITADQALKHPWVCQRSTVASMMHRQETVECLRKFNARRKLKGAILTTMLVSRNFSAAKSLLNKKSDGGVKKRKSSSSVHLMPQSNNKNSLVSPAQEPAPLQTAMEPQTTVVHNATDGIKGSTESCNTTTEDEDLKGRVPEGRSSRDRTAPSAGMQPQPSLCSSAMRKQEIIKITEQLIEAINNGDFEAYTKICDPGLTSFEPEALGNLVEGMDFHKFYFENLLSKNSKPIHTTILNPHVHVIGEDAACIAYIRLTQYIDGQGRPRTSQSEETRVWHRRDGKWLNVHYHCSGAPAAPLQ
For assay [6], the target named is T2, Myosin-IIIb (Homo sapiens) (UniProt Q8WXR4).
T2 sequence (whole entry): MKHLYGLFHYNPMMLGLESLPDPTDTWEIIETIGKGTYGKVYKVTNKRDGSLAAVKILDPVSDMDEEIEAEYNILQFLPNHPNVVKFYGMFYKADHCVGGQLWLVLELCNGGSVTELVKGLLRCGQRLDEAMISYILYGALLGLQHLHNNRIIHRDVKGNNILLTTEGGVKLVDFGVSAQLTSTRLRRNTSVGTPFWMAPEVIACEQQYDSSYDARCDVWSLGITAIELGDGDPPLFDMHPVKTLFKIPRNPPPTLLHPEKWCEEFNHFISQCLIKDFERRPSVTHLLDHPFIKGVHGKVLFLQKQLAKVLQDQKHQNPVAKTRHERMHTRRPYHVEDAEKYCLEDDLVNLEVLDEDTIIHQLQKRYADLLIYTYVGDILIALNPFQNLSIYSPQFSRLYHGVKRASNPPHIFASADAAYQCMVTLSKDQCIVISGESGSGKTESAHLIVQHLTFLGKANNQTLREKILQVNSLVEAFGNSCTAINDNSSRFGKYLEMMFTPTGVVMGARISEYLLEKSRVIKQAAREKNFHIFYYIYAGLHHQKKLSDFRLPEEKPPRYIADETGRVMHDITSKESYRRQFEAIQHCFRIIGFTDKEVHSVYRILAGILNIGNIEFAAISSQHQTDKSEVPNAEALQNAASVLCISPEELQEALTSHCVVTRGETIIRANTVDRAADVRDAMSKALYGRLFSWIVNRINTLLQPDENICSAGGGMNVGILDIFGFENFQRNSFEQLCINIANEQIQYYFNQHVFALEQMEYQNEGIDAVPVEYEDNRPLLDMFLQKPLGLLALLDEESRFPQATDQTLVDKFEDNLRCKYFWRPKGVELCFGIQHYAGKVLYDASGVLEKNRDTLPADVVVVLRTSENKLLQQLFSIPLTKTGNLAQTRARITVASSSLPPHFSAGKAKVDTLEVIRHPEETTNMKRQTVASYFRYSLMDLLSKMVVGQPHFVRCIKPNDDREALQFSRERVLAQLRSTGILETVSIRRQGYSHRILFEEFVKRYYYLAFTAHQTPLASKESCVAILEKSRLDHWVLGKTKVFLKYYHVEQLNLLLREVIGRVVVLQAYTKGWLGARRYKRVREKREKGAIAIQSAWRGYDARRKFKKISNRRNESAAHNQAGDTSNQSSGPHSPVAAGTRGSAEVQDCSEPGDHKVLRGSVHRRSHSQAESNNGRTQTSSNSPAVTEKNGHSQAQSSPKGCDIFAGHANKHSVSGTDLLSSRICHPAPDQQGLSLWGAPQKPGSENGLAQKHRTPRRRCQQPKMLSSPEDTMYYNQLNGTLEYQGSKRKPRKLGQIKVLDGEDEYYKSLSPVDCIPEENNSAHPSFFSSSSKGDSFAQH
The experiment in a line: Inhibition of human recombinant MYO3B at 40 nM related to control ULK1.

For assay [7], the target named is Serine/threonine-protein kinase ATR (Homo sapiens) (UniProt Q13535). The experiment in a line: Inhibition of human recombinant ATR at 500 nM in presence of ATP by radiometric assay relative to control. The method, boiled down:
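Panel of 327 recombinant human kinases, each assayed in vitro by radiometric activity assay in duplicate at a single inhibitor concentration per compound, chosen with reference to its ULK1 inhibition. Activity remaining was expressed as percent of vehicle control, and percent inhibition was calculated as 100 minus percent activity remaining.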

The target of assay [8] is Insulin-like growth factor 1 receptor (Homo sapiens) (UniProt P08069). Put plainly: Inhibition of human recombinant IGF1R at 500 nM related to control ULK1.
Sequence of Insulin-like growth factor 1 receptor (Homo sapiens) (P08069 31-736 limits assumed): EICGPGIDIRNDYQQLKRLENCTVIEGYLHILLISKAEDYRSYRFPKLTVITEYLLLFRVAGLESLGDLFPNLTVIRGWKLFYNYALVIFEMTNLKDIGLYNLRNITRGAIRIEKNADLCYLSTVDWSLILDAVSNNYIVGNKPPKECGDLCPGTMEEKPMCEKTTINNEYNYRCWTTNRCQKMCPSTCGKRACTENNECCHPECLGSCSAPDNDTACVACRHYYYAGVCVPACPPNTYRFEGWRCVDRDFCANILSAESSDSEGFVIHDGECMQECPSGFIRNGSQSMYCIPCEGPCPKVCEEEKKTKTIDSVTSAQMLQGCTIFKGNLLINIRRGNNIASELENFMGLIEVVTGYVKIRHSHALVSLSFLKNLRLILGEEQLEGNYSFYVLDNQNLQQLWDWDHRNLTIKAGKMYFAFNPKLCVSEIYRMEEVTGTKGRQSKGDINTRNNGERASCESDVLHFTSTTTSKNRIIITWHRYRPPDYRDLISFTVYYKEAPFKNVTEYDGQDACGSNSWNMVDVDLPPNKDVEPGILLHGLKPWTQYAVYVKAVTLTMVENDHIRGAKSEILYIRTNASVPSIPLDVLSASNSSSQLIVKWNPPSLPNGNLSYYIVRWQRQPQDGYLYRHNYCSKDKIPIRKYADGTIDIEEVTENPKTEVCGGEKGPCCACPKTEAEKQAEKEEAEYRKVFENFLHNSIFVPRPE
Sequence of Insulin-like growth factor 1 receptor (Homo sapiens) (P08069 741-1367 limits assumed): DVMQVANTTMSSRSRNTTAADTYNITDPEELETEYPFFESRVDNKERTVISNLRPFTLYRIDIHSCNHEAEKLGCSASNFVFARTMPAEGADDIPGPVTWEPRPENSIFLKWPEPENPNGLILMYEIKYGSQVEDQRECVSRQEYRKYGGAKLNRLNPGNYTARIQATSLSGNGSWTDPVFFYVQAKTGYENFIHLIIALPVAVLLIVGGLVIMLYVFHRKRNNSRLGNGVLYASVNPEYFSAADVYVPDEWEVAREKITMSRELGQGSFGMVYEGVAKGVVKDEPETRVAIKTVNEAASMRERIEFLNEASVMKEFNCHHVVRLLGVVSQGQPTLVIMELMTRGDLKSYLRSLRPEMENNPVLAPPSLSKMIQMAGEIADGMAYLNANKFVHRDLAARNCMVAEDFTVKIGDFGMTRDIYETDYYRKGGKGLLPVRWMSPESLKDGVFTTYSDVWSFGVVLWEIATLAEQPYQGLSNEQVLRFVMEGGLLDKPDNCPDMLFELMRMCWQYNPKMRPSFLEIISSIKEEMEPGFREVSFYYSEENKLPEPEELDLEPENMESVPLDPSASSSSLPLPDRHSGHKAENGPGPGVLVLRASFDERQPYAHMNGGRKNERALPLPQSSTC

Structures are written as SMILES.

Sequence of Dual specificity mitogen-activated protein kinase kinase 2 (Homo sapiens) (P36507 whole entry): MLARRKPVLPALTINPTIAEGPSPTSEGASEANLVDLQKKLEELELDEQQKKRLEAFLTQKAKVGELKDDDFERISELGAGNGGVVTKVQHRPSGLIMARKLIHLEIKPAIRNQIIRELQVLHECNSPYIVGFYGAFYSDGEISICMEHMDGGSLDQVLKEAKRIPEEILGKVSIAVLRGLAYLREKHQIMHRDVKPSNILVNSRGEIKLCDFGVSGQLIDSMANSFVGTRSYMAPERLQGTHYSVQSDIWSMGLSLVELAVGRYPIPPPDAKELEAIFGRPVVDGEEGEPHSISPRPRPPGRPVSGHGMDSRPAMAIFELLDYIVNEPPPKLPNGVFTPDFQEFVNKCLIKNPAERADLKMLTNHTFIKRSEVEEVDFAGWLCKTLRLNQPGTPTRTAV

Take `CC(C)[C@H](NC(=O)c1cc(-c2cnn3cc(-c4ccc(OCCN5CCCCC5)cc4)cnc23)cs1)C(F)(F)F`: the inhibition in assay [1] is 0%.
With `O=C(N[C@@H](C1CC1)C(F)(F)F)c1cc(-c2cnn3cc(-c4ccc(F)cc4)cnc23)cs1`, the inhibition came out at 2% in assay [2], 13% in assay [3] and 12% in assay [4]. The fold change (FC) is 0.01 in assay [5] and 0 in assay [6].
On to `CNC(=O)c1ccccc1Oc1nc(Nc2cc(OC)c(OC)c(OC)c2)ncc1Br`, for which the inhibition in assay [7] worked out at 0%. Further, in assay [8], the fold change (FC) worked out at 0.04.
